High-throughput results as filed in PubChem.
MPTP block = mitochondrial permeability transition pore inhibitors, primary screen, biochemical, isolated mouse mitochondria, absorbance. Ca2+ swelling absorbance, 30 min. inhibition, % at 10 µM. 1.4% of 360,000 active;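 active means inhibition of 50% or more, scaled per plate between neutral and stimulator controls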;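 further: 0% = DMSO wells given calcium and 100% = 1 mM EGTA wells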
procasp3 activ = activators of human procaspase-3 D3A mutant, primary screen, biochemical, absorbance, PC-3 D3A mutant, single concentration. activation, % at 8.5 µM. 0.11% of 330,000 active. recombinant procaspase-3 D3A, Ac-DEVD-pNA absorbance 405 nm;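 active means activation above the mean of all tested compounds plus 3 SD, cut at about 21% in these data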;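 further: 0% = DMSO alone and 100% = DMSO wells spiked with extra 5 µM PC-3 D3A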
Target sequence (P42574 whole entry D9A/D28A/D175A): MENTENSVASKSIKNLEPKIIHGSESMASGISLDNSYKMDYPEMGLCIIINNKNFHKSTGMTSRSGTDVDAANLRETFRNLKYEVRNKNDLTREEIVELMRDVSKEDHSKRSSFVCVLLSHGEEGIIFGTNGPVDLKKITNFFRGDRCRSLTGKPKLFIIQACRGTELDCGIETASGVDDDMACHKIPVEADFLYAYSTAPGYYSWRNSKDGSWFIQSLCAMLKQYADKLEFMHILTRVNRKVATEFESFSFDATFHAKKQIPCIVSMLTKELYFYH
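material = Procaspase-3 D3A mutant | probe or stimulus = Ac-DEVD-pNA | compound = single dose, 8.5 µM nominal compound, 0.8% DMSO | timing = 1 h preincubation, 2 h reaction | measured by = 405 nm absorbance of p-nitroaniline, reads at 0 and 120 min | benchmarks = DMSO-only low control, 5 µM PC-3 D3A high control | repeats = singlicate, each compound tested once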
aDG glyco up = activators of alpha-DG glycosylation, primary screen, uHTS, Pro5-aDG cells, AlphaScreen. alpha-DG glycosylation AlphaScreen (IIH6); 0% Pro5, 100% B10-LARGE cell signal. activation, % at 10 µM. 0.22% of 360,000 active;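 active means activation of at least 8% versus controls, or a plate z-score of at least 8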;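 further: Pro5 are CHO cells carrying HIG-tagged alpha-DG that lacks glycosylation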
procasp7 counter = procaspase-7 activators, primary screen, counter-screen for procaspase-3 activator project, biochemical, absorbance, HTS, human | Caspase-7 (Homo sapiens), P55210 | recombinant procaspase-7, Ac-DEVD-pNA absorbance 405 nm; D23A/D198A/D206A triple mutant, cannot self-cleave; scale: DMSO 0, 5 µM enzyme 100 | activation, % at 8.5 µM | 0.093% of 330,000 active | AID 463210, 2010;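 active means percent activation above the screen-wide mean plus 3 SD, cut at about 25% in these data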
Target sequence (P55210 whole entry D23A/D198A/D206A): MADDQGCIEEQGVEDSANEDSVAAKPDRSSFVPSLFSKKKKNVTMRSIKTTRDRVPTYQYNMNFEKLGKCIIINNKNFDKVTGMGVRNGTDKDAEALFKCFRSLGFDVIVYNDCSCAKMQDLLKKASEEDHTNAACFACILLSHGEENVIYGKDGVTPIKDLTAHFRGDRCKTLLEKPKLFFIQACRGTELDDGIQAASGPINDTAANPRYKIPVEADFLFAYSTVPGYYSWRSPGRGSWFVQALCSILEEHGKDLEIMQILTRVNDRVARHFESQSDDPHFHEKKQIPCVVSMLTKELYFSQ
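Assay system: Uncleavable procaspase-7 mutant enzyme | Input: 2 µM procaspase-7 mutant as dispensed | Timing: 1 h compound preincubation, 2 h substrate cleavage, 25 °C | Repeats: One well per compound | Control set: DMSO wells as 0%, DMSO with 5 µM added PC-7 as 100% | Technique: Epi-absorbance of released pNA at 405 nm, two timepoints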
NR3A LBD binder = binders of NR3A ligand-binding domain, primary screen, biophysical, differential scanning fluorimetry, uHTS. Glutamate receptor ionotropic, NMDA 3A (GRIN3A) ligand-binding domain. NR3A LBD differential scanning fluorimetry, Tm shift; 0% = protein alone, 100% = glycine-bound protein. Tm shift relative to glycine control, % at 25 µM. 2.5% of 340,000 active. AID 1259313, 2017;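 active means melting temperature shift of at least 10% of the positive control shift, at one fixed dose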
* = called active by the depositor; x = no result given. An excerpt weighted towards active compounds, which were near 3.7% of everything screened.

SMILES | MPTP block | procasp3 activ | aDG glyco up | procasp7 counter | NR3A LBD binder
Cc1cc(C)nc(NS(=O)(=O)c2ccc(NC(=O)COc3ccccc3F)cc2)n1 | -1.0 | -0.3 | -0.2 | 7.0 | -0.1
C=CCn1c(CNC(=O)c2cccs2)nnc1SCC(=O)c1ccc(Br)cc1 | 7.2 | 3.2 | 0.5 | 11.0 | 13.3*
Cc1ccc(NC(=O)c2ccc(S(=O)(=O)N3CCCC3)cc2)cc1 | -0.4 | 5.2 | 0.0 | 10.1 | 16.0*
CCOc1ccc(/C=N/NC(=O)c2nnn(-c3nonc3N)c2COc2ccc(F)cc2)cc1 | 4.7 | -6.0 | -0.3 | 1.7 | 38.9*
C[C@@H]1CN([C@@H](C)CO)C(=O)c2cc(-c3ccccc3F)cnc2O[C@H]1CN(C)Cc1cccc(F)c1 | -0.7 | x | 0.2 | x | x
CCO/C(C)=N/Oc1cnc2ccccc2c1 | 2.0 | x | 0.2 | x | x
COc1ccc(NC(=O)c2cccc(OC(F)F)c2)cc1Cl | 4.9 | 0.2 | 0.5 | -3.7 | 31.3*
O=C(O)/C=C/c1ccc(Oc2ncccn2)cc1 | -0.3 | 1.8 | -0.2 | 5.4 | 0.9
CN(CC(=O)Nc1ccc(C#N)cc1)Cc1ccc(Cl)cc1 | 2.1 | -1.9 | 0.6 | 5.1 | -8.5
CCN(C[C@H]1N[C@@](C)(C(=O)OC)[C@H]2C(=O)N(C)C(=O)[C@@H]12)C(=O)c1ccc(C(C)(C)C)cc1 | -1.7 | 13.2 | -0.1 | 9.2 | 0.9
CCN1CCc2c(sc(NC(=O)c3ccc4ccccc4c3)c2C(N)=O)C1 | 0.1 | -1.5 | 3.3 | -2.8 | x
CN=c1sc2c(n1C)C(=O)c1ccccc1C2=O | 1.2 | x | 13.0* | x | 1.0
O=C(CCNS(=O)(=O)c1ccc(Cl)cc1)N1CCCCCC1 | -2.6 | -3.0 | -0.1 | -3.3 | 11.1*
CC(=O)Nc1ccc(NC(=O)CS(=O)(=O)Cc2ccccc2)cc1 | -1.4 | 5.3 | 0.3 | 6.1 | 12.6*
N#CCCn1cc(/C=N/NC(=O)c2ccncc2)c(-c2ccc(F)cc2)n1 | 0.6 | 7.4 | 0.0 | -2.1 | -0.3
COc1ccc(C(=O)/C=C/c2cn(CC(O)CN3CCOCC3)c3ccccc23)cc1 (stereo unspecified) | -0.4 | -9.5 | 0.5 | -15.4 | -0.6
COc1ccccc1Nc1nc(N)nc(CN2CCN(Cc3ccccc3)CC2)n1 | 0.1 | 0.7 | 0.1 | 6.4 | 1.5
CCOC(=O)c1ccc(Cl)c(NC(=O)c2ccc(-c3ccccc3)cc2)c1 | 0.7 | -3.4 | -0.1 | -2.3 | 1.7
CCOC(=O)c1cc(-c2ccccc2)sc1NC(=O)COC(=O)c1cccc(S(N)(=O)=O)c1 | 2.9 | 8.5 | -0.9 | 3.0 | 3.5
Oc1ccc(-c2nc3c4c(ncn3n2)-c2ccccc2CC42CCCC2)cc1 | 18.2 | 3.6 | 0.1 | 6.3 | 60.6*
COc1ccc(S(=O)(=O)n2[nH]c(=O)c(CCO)c2C)c([N+](=O)[O-])c1 | -0.6 | -9.1 | -0.1 | -6.0 | 15.6*
COc1ccc(NC(=O)C(c2ccc(C#N)cc2)n2c(=O)c(-c3ccco3)nc3ccccc32)cc1 (stereo unspecified) | -0.2 | x | -0.2 | x | x
Cc1ccc(-c2cc(-c3ccc(F)cc3)n[nH]2)c(O)c1 | 40.2 | x | -0.1 | x | 11.8*
COc1ccc(NC(=O)C2CCN(S(=O)(=O)c3ccc(N4CCCC4=O)cc3)CC2)c(OC)c1 | 0.5 | 0.7 | 0.3 | -10.3 | 6.1
OC[C@@H]1[C@@H](c2ccccc2)C(c2cccc(Cl)c2)=NN1c1ccccc1 | 0.6 | 18.2 | 1.2 | 7.8 | 25.6*
SMILES | MPTP block | procasp3 activ | aDG glyco up | procasp7 counter | NR3A LBD binder
Cc1sc(NC(=O)c2oc3ccccc3c2C)c(C#N)c1C | 1.1 | -0.2 | 0.1 | -0.3 | -0.2
CCOC(=O)c1ccc(N2C(=O)c3n[nH]c(C)c3C2c2cccnc2)cc1 (stereo unspecified) | -1.2 | 7.5 | 0.0 | 6.0 | -2.1
Cc1[nH]nc(SCC(=O)Nc2ccc(C#N)cc2)c1[N+](=O)[O-] | 25.9 | -4.0 | -0.1 | -4.8 | 30.6*
O=C(NCCc1ccncc1)Nc1ccccc1 | -1.2 | 7.4 | -0.3 | -4.4 | 0.0
Cc1ccc(NC(=O)Nc2ccnc(-c3cccnc3)n2)cc1 | 0.8 | 9.6 | -0.4 | 11.4 | 34.0*
O=C(Nc1cccc(O)c1)c1ccc(NC(=O)c2cccs2)cc1 | 1.2 | -0.7 | 0.1 | 1.4 | 36.5*
CC(C)[C@]1(c2ccc(Cl)cc2)ON(c2ccccc2C(F)(F)F)C1=O | x | -1.6 | x | 11.4 | x
CC(C)(C)OC(=O)N(CCc1ccccc1)Cc1ccccc1OCc1ccc(NC(=O)C2CCCC2)cc1 | 0.5 | x | 0.0 | x | -1.9
NS(=O)(=O)c1ccc(NC(=O)c2cc(-c3cc(Cl)ccc3O)n[nH]2)cc1 | 1.5 | x | -0.2 | x | 33.6*
CCCOc1ccc(C(=O)Nn2c(C)nc3ccccc3c2=O)cc1 | -1.0 | 6.5 | 0.0 | 2.3 | 10.5*
COc1ccc(C(=O)N(C)Cc2ccccc2)cc1Br | x | 1.7 | x | -4.6 | x
CN1C(C(=O)NCc2ccccc2)CC2Cn3c(nc4cc5ccccc5cc43)C21 (stereo unspecified) | -0.7 | -3.0 | 0.2 | -4.7 | 11.5*
O=C(c1ccco1)N1CCCC(c2nc3c(nnn3Cc3cccc(Cl)c3)c(=O)[nH]2)C1 (stereo unspecified) | 0.5 | -3.7 | -0.3 | 8.7 | -3.5
O=C1c2ccccc2C(=O)c2cc(N3CCCCC3)ccc21 | 2.1 | x | -0.2 | x | 38.3*
N#C/C(=C\c1ccc([N+](=O)[O-])o1)c1nc2ccccc2[nH]1 | x | 4.5 | x | -7.2 | 22.2*
CCOC(=O)c1nnn(-c2nonc2-n2cccc2)c1CN1CCCCC1 | 0.3 | -10.3 | 0.3 | 2.0 | 17.8*
O=C(CC1C(=O)NCCN1C(=O)Nc1ccc(C(F)(F)F)cc1)Nc1ccc(F)cc1 (stereo unspecified) | -4.3 | -14.1 | -0.1 | 0.7 | 14.2*
O=S(=O)(Nc1cc(Cl)ccc1-n1cncn1)c1ccccc1Cl | 2.6 | 1.0 | 0.1 | 6.5 | -3.0
C=CCn1c(SCC(=O)O)nc2sc(CC)cc2c1=O | 0.5 | 1.2 | -0.1 | -7.4 | 0.0
CC(C)CCNC(=O)c1c[nH]c2ccc(S(=O)(=O)N3CCOCC3)cc2c1=O | -0.5 | 1.2 | -0.3 | -5.1 | -2.1
Cc1nc(C)c(C(=O)OCC(=O)NCCc2ccc(F)cc2)s1 | -0.6 | x | 0.0 | x | 0.4
O=C(Nc1nc(-c2ccccc2)cs1)c1cccc([N+](=O)[O-])c1 | 49.6 | -4.3 | -0.4 | 4.6 | 24.4*
COC(=O)c1ccc(COc2ccc(/C=C(\C#N)c3nc4ccccc4[nH]3)cc2OC)o1 | -1.6 | -2.9 | -0.2 | -17.1 | 7.4
